Test results taken from ChEMBL document CHEMBL1124794, “Synthesis, chemistry, and antineoplastic activity of alpha-halopyridinium salts: potential pyridone prodrugs of acylated vinylogous carbinolamine tumor inhibitors” (J Med Chem, 1990).
Where “and” joins values, the source holds several entries; their conditions need not be identical. Equal entries are not always repeated.

Key:
P388 [1] = experiment: In vivo activity against P388 Lymphocytic Leukemia in CD2F1 mice at the dose of 50 mg/kg, activity expressed as TDS; 6/6; type: functional, Mus musculus
In short: (§1)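 CD2F1 mice were inoculated with ascitic fluid holding ca. 10^6 P388 cells. Drug was given daily from 24 h after inoculation, from solutions or suspensions made fresh each day, some as a saline suspension. TDS is survivors/initial animals on day 5. BWD is body weight on day 5 minus day 1. %T/C compares median survival of treated and control mice.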

P388 [2] = experiment: In vivo activity against P388 Lymphocytic Leukemia in CD2F1 mice at the dose of 25 mg/kg, activity expressed as TDS; 6/6; type: functional, Mus musculus; in short: as §1
P388 [3] = experiment: In vivo activity against P388 Lymphocytic Leukemia in CD2F1 mice at the dose of 50 mg/kg, activity expressed as % T/C; type: functional, Mus musculus; in short: as §1
[4] = Effect of phosphate buffer on the hydrolysis of alpha Fluoropyridinium Moity at the concentration of 0.10M, pH 8.0, 25 degree C.; type: ADME
In short: (§2)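 α-Fluoropyridinium hydrolysis to pyridone in phosphate buffer at 0.02, 0.05 or 0.10 M, pH 6.5 or 8.0, ionic strength […] °C. Pyridinium UV absorbance maximum followed with time to give pseudo-first-order kobs and half-life.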

P388 [5] = experiment: In vivo activity against P388 Lymphocytic Leukemia in CD2F1 mice at the dose of 12.5 mg/kg, activity expressed as KE; type: functional, Mus musculus
P388 [6] = experiment: In vivo activity against P388 Lymphocytic Leukemia in CD2F1 mice at the dose of 25 mg/kg, activity expressed as % T/C; type: functional, Mus musculus; in short: as §1
[7] = In vivo activity against murine M5076 tumor system at the dose of 50 mg/kg, activity expressed as body weight difference; type: functional, Mus musculus
[8] = Half life at the pH 8.0; type: ADME; details: buffer
[9] = Half life at the buffer concentration of 0.02 M.; type: ADME; in short: as §2
[10] = Half life at the buffer concentration of 0.05 M.; type: ADME
[11] = Half life at the ionic strength 1.0 M NaCl; type: ADME
In short: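 Pyridinium salt in 0.02 M phosphate buffer, pH 7.4, 25 °C, with NaCl varied 0.10–1.0 M. Loss of the pyridinium chromophore's UV absorbance maximum (conversion to pyridone) followed over time. Pseudo-first-order kobs and half-life derived from that decay.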

[12] = Half life at the pH 7.4; type: ADME; details: buffer
MX1 [13] = experiment: In vivo activity against murine MX-1 tumor system at the dose of 75 mg/kg, activity expressed as body weight difference.; type: functional, Mus musculus
P388 [14] = experiment: In vivo activity against P388 Lymphocytic Leukemia in CD2F1 mice at the dose of 50 mg/kg, activity expressed as KE; type: functional, Mus musculus
[15] = Effect of phosphate buffer concentration on the hydrolysis of alpha Fluoropyridinium Moity at the concentration of 0.02M, pH 6.5, 25 degree C.; type: ADME; in short: as §2
[16] = Effect of pH on the hydrolysis of pyridinium Moity in 0.05 M buffer concentration at the pH 8.0; type: ADME
In short: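 Pyridinium salt in 0.05 M phosphate buffer, pH 6.0–8.0 (set by pH meter), ionic strength 0.25 M, 25 °C. Decrease in the pyridinium UV absorbance maximum followed over time to give pseudo-first-order kobs and half-life.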

MX1 [17] = experiment: In vivo activity against murine MX-1 tumor system at the dose of 150 mg/kg, activity expressed as TDS; 0/6; type: functional, Mus musculus
MX1 [18] = experiment: In vivo activity against murine MX-1 tumor system at the dose of 37.5 mg/kg, activity expressed as body weight difference.; type: functional, Mus musculus
[19] = Half life at the pH 6.0; type: ADME; details: buffer
In short: (§3)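 Bis-carbamate in acetonitrile–water (1:1; buffer added to a 0.5 mg/mL acetonitrile solution), 0.05 M buffer, ionic strength 0.136 (KCl), 25 ± 0.1 °C. Buffers: phosphate pH 2.0; citrate pH 3.0–3.5; succinate pH 4.0; acetate pH 5.0; phosphate pH 6.0–8.0; borate pH 9.0; carbonate pH 10.0. HPLC bis-carbamate peak-area loss, ln(area0/areat) vs time slope = kobs. Duplicates averaged.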

P388 [20] = experiment: In vivo activity against P388 Lymphocytic Leukemia in CD2F1 mice at the dose of 12.5 mg/kg, activity expressed as TDS; 6/6; type: functional, Mus musculus; in short: as §1
[21] = Half life at the pH 6.5; type: ADME; details: buffer
L1210 [22] = experiment: In vivo activity against murine L1210 tumor system at the dose of 50 mg/kg, activity expressed as body weight difference; type: functional, Mus musculus
In short: (§4)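 L1210 lymphocytic leukemia: ascitic fluid with ca. 10^6 cells injected ip into CD2F1 mice. Dosing started 24 h after inoculation and was repeated daily for five doses in total, from solutions or suspensions made fresh each day. Toxicity day survivors were scored on day 5. Body weight difference is day 5 minus day 1. %T/C is based on median survival time versus controls.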

P388 [23] = experiment: In vivo activity against P388 Lymphocytic Leukemia in CD2F1 mice at the dose of 12.5 mg/kg, activity expressed as % T/C; type: functional, Mus musculus; in short: as §1
[24] = In vivo activity against murine M5076 tumor system at the dose of 100 mg/kg, activity expressed as KE; type: functional, Mus musculus
In short: (§5)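 M5076: ascitic fluid with ca. 10^6 cells inoculated ip into CD2F1 mice. Dosing started 24 h after inoculation and was then given every 4 days for four doses in total, from solutions or suspensions made fresh each day. Toxicity day survivors were scored on day 5. Body weight difference is day 14 minus day 1. %T/C is based on median survival time versus controls.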

[25] = In vivo activity against murine M5076 tumor system at the dose of 21.6 mg/kg, activity expressed as body weight difference; T-C; type: functional, Mus musculus; in short: as §5
L1210 [26] = experiment: In vivo activity against murine L1210 tumor system at the dose of 21.6 mg/kg, activity expressed as KE; type: functional, Mus musculus; in short: as §4
[27] = Effect of phosphate buffer on carbamate hydrolysis in acetonitrile-water at the concentration of 0.025 M on pH 7.4, 25 degree C.; type: ADME
In short: (§6)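 Bis-carbamate in acetonitrile–water (1:1), 25 ± 0.1 °C. Citrate buffer at pH 3.0 or phosphate buffer at pH 7.4, at 0.01, 0.025 or 0.05 M, ionic strength 0.136 (KCl). Kinetics followed by HPLC as the decrease in bis-carbamate peak area. The regression slope of ln(area0/areat) vs time gave pseudo-first-order kobs. Duplicates averaged.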

[28] = In vivo activity against murine M5076 tumor system at the dose of 166.7 mg/kg, activity expressed as body weight difference; T-C; type: functional, Mus musculus; in short: as §5
[29] = Effect of pH on carbamate hydrolysis in 0.05 M buffer concentration at the pH 4.0, 25 degree C.; type: ADME; in short: as §3
[30] = In vivo activity against murine M5076 tumor system at the dose of 166.7 mg/kg, activity expressed as TDS; 4/10; type: functional, Mus musculus; in short: as §5
[31] = In vivo activity against murine M5076 tumor system at the dose of 21.6 mg/kg, activity expressed as TDS; 10/10; type: functional, Mus musculus; in short: as §5
[32] = In vivo activity against murine M5076 tumor system at the dose of 60 mg/kg, activity expressed as KE; type: functional, Mus musculus
[33] = Half life at the buffer concentration of 0.01 M.; type: ADME; in short: as §6
L1210 [34] = experiment: In vivo activity against murine L1210 tumor system at the dose of 166.7 mg/kg, activity expressed as TDS; 5/6; type: functional, Mus musculus; in short: as §4

| SMILES | TDS (P388 [1]) | TDS (P388 [2]) | T/C (P388 [3]) [%] | KE (P388 [5]) | T/C (P388 [6]) [%] | half-life [8] [min] | half-life [10] [min] | half-life [12] [min] | KE (P388 [14]) | half-life [19] [min] | TDS (P388 [20]) | T/C (P388 [23]) [%] | further results |
| --- | --- | --- | --- | --- | --- | --- | --- | --- | --- | --- | --- | --- | --- |
| CC(C)NC(=O)OCc1c(COC(=O)NC(C)C)c(-c2cc[n+](C)c(F)c2)n2c1CCC2.[I-] | 6 | 6 | 157 | 0.75 | 141 | 13.3 | 34.6 | 20.5 | 1.32 | 158 | 6 | 149 | K obs [4]: 0.036 min⁻¹; BWD [7]: 1.4 g; half-life [9]: 52.5 min; half-life [11]: 99.1 min; BWD (MX1 [13]): 0.2 g; K obs [15]: 0.0052 min⁻¹; K obs [16]: 0.052 min⁻¹; TDS (MX1 [17]): 0; BWD (MX1 [18]): 0.3 g; half-life [21]: 45.3 min; BWD (L1210 [22]): -0.8 g |
| CC(C)NC(=O)OCc1c(COC(=O)NC(C)C)c(-c2ccn(C)c(=O)c2)n2c1CCC2 | 6 | 6 | 132 | -1.39 | 130 | 54.1 | 53.5 | 53.5 | -0.38 | 51.4 | 6 | 116 | KE [24]: -1.49; BWD [25]: 1.7 g; KE (L1210 [26]): -0.86; K obs [27]: 0.0134 min⁻¹; BWD [28]: -5.8 g; K obs [29]: 0.0149 min⁻¹; TDS [30]: 4; TDS [31]: 10; KE [32]: -1.79; T1/2 [33]: 19.86 min and 52.31 min; TDS (L1210 [34]): 5 |
